This is a sample that favours compounds with a hit; in the whole collection about 2.8% have one here.
NPY-Y1 antag = blocks the human neuropeptide Y Y1 receptor. HEK293-CNG Y1 cells, membrane potential fluorescence; NPY at EC95, then isoproterenol. inhibition, % at 3.6 µM. 200,000 compounds, 1% hits. AID 1040;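 active = inhibition above the campaign mean inhibition of all tested compounds plus 3 SD, cut at about 20% in these data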;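 also: 0% = DMSO wells given NPY plus isoproterenol and 100% = isoproterenol alone without NPY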
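Material: HEK293 Y1/CNG channel cell line; also added: NPY (25 nM), isoproterenol (1 µM), Ro 20-1724 (25 µM); doses: one concentration, 3.6 µM, in 0.4% DMSO; schedule: compound incubation 1 h at room temperature, readout 45 min post-stimulation; technique: membrane potential fluorescence; measure: fluorescence ratio normalized to % inhibition between controls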
Rad51 HR inh = blocks human Rad51 in homologous recombination. Q06609. hRad51 DNA strand exchange, fluorescence dequenching. inhibition, % at 10 µM. 200,000 compounds, 0.085% hits. AID 1385;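 active = inhibition above 40% at the single screening dose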;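 also: 0% = DMSO control wells and 100% = blanks with heterologous ssDNA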
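Test system: preformed human Rad51 ssDNA filaments. Compound dosing: single dose, 10 µM final compound. Incubation: filaments 15 min 37 °C, then compound 30 min. Technique: FRET fluorescence dequenching, excitation 485 nm, emission 520 nm. Read-out basis: percent inhibition from fluorescence, normalised to plate control and blank means. Benchmarks: plate controls and plate blanks.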
NPY Y2 blocker = blocks the human neuropeptide Y Y2 receptor; NPY-Y2 expressing cells, antagonist mode; inhibition, % at 2.7 µM; 140,000 compounds, 0.99% hits; AID 793; in the data active = inhibition above about 17%;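 also: 0% = vehicle with agonist challenge and 100% = reference antagonist with challenge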
Target sequence (P49146 whole entry, looked up): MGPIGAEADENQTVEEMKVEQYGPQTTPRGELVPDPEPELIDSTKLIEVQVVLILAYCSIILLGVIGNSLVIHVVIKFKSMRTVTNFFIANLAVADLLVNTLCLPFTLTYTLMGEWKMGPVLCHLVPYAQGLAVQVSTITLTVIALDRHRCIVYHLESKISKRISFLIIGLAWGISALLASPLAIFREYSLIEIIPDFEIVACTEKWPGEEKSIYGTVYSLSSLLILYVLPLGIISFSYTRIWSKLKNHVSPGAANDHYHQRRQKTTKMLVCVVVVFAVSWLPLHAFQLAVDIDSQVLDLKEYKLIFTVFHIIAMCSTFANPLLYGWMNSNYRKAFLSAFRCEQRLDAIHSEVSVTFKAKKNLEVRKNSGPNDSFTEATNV
NPY-Y1 PAM-ag = human NPY-Y1 potentiation or agonism, primary screen; P25929; NPY-Y1 expressing cells, potentiator/agonist activation; activation, % at 3.6 µM; 220,000 compounds, 0.37% hits; in the data active = activation above about 33%, passing the limit was not always enough;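 also: cells stimulated with NPY at EC10 then isoproterenol at EC100; 0% = low agonist plus stimulus and 100% = saturating agonist plus stimulus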
Measles CPE = protection of cells from measles virus | Measles virus-infected cells, CPE protection, absorbance | protection (pct of control), % at 4 µM | 140,000 compounds, 1.5% hits; in the data active = protection mostly above about 24%, no sharp cut-off; inactive = mostly below about 26%
NPY-Y2 PAM-ag = human NPY-Y2 potentiation or agonism, primary screen; cells expressing NPY-Y2, potentiator/agonist read-out; activation, % at 3.6 µM; 220,000 compounds, 0.45% hits; in the data active = activation above about 27%;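 also: cells stimulated with NPY near EC25 plus isoproterenol at EC100; 0% = vehicle plus submaximal agonist and 100% = vehicle plus saturating agonist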
The depositor's hits bear a star; . = no result shown.

SMILES | NPY-Y1 antag | Rad51 HR inh | NPY Y2 blocker | NPY-Y1 PAM-ag | Measles CPE | NPY-Y2 PAM-ag
COC(=O)c1ccc(CSc2nc3c(c(=O)n2-c2ccccc2)SCC3)o1 | 1 | -4 | 4 | -14 | 20 | -6
CC(C)c1[nH]nc2c1C(c1cccc(OC(=O)N3CCOCC3)c1)C(C#N)=C(N)O2 (centres undefined) | 131* | 2 | 20* | -31 | 13 | 0
COc1ccc(C2C3=C(CCCC3=O)Nc3nc(SCc4ccc(C(=O)O)cc4)nn32)cc1OC (centres undefined) | 1 | -2 | -1 | -3 | 31* | 5
CC(=O)N1CCN(C(=S)Nc2cc(S(=O)(=O)N3CCOCC3)ccc2Cl)CC1 | 0 | -4 | . | 3 | . | -5
CCOC(=O)C1CCN(c2nc(-c3ccc(C)cc3)nc3ccccc23)CC1 | 0 | -1 | . | -9 | . | -14
CCC(C)NC(=O)CCC(=O)Nc1ccc2nc(N3CCOCC3)cc(C)c2c1 (centres undefined) | -19 | 6 | 5 | 84* | 6 | 93*
CCOc1ccc(NC(=O)CSc2nnc(-c3ccccn3)n2N)cc1 | -1 | 4 | 0 | 16 | 3 | 10
CCn1c(CSc2nccn2C)nc2cc(C(=O)O)ccc21 | -2 | -18 | 1 | -13 | 51* | 13
CC(/C=C/c1ccco1)=N/NC(=O)OC(C)(C)C | -1 | -58 | 1 | 8 | 5 | -20
O=c1cc2ncc(-c3[nH]ncc3[N+](=O)[O-])cn2[nH]1 | . | 14 | . | 7 | . | -28
CCCN1CCN(C(=O)c2cccc3c2C(=O)N(CCOC)C3)CC1 | 5 | 1 | 2 | 4 | 44* | 5
COc1cc(OC)c(NC(=O)c2ccccc2F)cc1Cl | 9 | 6 | . | -8 | . | -3
COc1ccc(/C=C2/SC(=O)N(CCNC(=O)C3CCCN3C(=O)c3cccs3)C2=O)cc1 (centres undefined) | 0 | 6 | 3 | 19 | 42* | 6
CCN(CC)S(=O)(=O)c1ccc(C)c(NC(=O)c2cc(C)oc2C)c1 | 20* | -5 | . | 15 | . | -5
N#CC1=C(N)Oc2n[nH]c(-c3cccs3)c2C1c1ccsc1 (centres undefined) | 28* | -4 | 6 | 9 | 6 | -6
CCn1c(SCC(=O)NCc2cccs2)nnc1-c1ccco1 | 9 | 2 | 1 | 6 | 26* | 1
CC(C)CC1NC(=S)N(Cc2ccccc2)C1=O (centres undefined) | -2 | 4 | 2 | 17 | 9 | 7
C=CCc1ccccc1OCC(CN1CCCCC1)OC(C)=O (centres undefined) | -17 | 0 | 3 | 112* | 7 | 104*
COc1ccccc1NC(=O)Cc1noc(CSc2cccc[n+]2[O-])n1 | 4 | -2 | -1 | 11 | 1 | -5
CCOC(=O)N1CCC(NC(=O)C2CCN(S(=O)(=O)c3cnc[nH]3)CC2)CC1 | -4 | 4 | 3 | 12 | 22 | 18
C[C@]12CCC(=O)C=C1[C@H](O)C[C@@H]1[C@@H]2[C@@H](O)C[C@@]2(C)[C@H]1CC[C@]2(O)C(=O)CO | -13 | -2 | 0 | 117* | 49 | 101*
O=C1C/C(=C/NCc2ccccc2)C(=O)N1 | -3 | -8 | 0 | 6 | 41* | 8
CCc1cc(C(=O)c2ccc(C)cc2)c(NC(=O)CCl)s1 | 1 | 7 | 1 | 42* | 21 | 35*
C/C(=N\NC(=O)CN1CCN(Cc2ccccc2)CC1)c1cccs1 | . | -3 | . | 10 | . | -13
Cc1cc(C(=O)OCC(=O)Nc2ccc(F)cc2F)c(C)o1 | 7 | -3 | -3 | -2 | 37* | -6
SMILES | NPY-Y1 antag | Rad51 HR inh | NPY Y2 blocker | NPY-Y1 PAM-ag | Measles CPE | NPY-Y2 PAM-ag
C=CC[n+]1ccc(/C=C2\C=Cc3cc(C)ccc3N2CC)c2ccccc21 | 8 | 29 | . | 27 | . | 31*
CCCn1c(SCC(=O)c2c(C)[nH]c(C)c2C(=O)OCC)nc2ccccc21 | 3 | -17 | 7 | 14 | 19 | 4
CC(C)(/C=N/NC(=O)CSCc1ccccc1Cl)CCC#N | 1 | . | 1 | -41 | 8 | 0
O=C(NC1CCCCC1)C(c1ccco1)N(Cc1cccs1)C(=O)Cn1nnc2ccccc21 (centres undefined) | 51* | . | 42* | -37 | . | 0
CC(=O)OC(C#CCN1CCOCC1)c1ccccc1 (centres undefined) | 6 | 8 | 0 | 11 | 46* | -3
COC(=O)CCCC1=CC2=C(c3ccccc3)C(=O)C(C)(OC(=O)C3CCCC3)C(=O)C2=CN1C(CO)CO (centres undefined) | . | 4 | . | . | . | .
c1ccc(Cn2c3ccccc3c3nnc(SCCN4CCCCC4)nc32)cc1 | . | 4 | . | -31 | . | -14
COc1ccc(NC(=O)C2=C(C)C(=O)OC23CCC(C)CC3)cc1Cl (centres undefined) | -6 | -1 | -1 | 48* | 6 | 58*
O=C(O)c1cc(/C=C/c2ccc(N3CCOCC3)cc2)nc2ccccc12 | 8 | -7 | . | -4 | . | 17
O=C(CSc1nnc(Cc2ccccc2)o1)N1CCc2ccccc21 | 3 | 85* | 1 | -24 | 7 | -13
CCOC(=O)c1c(-c2ccccc2)oc2ccc(O)c(CN3CCCC3)c12 | 39* | 0 | 23* | -43 | 10 | -44
Oc1ccccc1-c1cc(-c2ccco2)[nH]n1 | -6 | -1 | 0 | 12 | 7 | -1
COC(=O)c1ccccc1NC(=O)c1cccc(NC(=O)C(C)C)c1 | 0 | 7 | . | -23 | . | -5
CCC1=C[C@H]2CN(C1)Cc1c([nH]c3ccccc13)[C@@](C(=O)OC)(c1cc3c(cc1OC)N(C)[C@H]1[C@@](O)(C(=O)OC)[C@H](OC(C)=O)[C@]4(CC)C=CCN5CC[C@]31[C@@H]54)C2 | . | 6 | . | . | . | .
COc1ccc(NC(=O)c2ccc(-n3nc(C)cc3C)cc2)cc1OC | -1 | 5 | 2 | 21 | 49* | -14
N/C(=N\OC(=O)c1ccc(Cl)cc1)c1ccc(Cl)cc1 | 7 | -3 | 0 | 2 | 5 | 3
N#CCc1ccc(NC(=O)Nc2cccc(Cl)c2)cc1 | -18 | -8 | -3 | 37* | 3 | 20
Cc1cc(C=O)c(C)n1-c1ccc(N2CCCC2)c([N+](=O)[O-])c1 | 7 | 5 | 4 | -5 | 8 | -4
N#C/C(=N\Nc1ccccc1)C(N)=S | . | -7 | . | 1 | . | 2
COc1ccccc1NC(=O)Nc1nnc(C(C)C)s1 | -1 | -10 | 1 | -2 | 55* | 3
C=CCc1ccccc1OCCCCN1CCCC1 | 8 | -1 | 6 | -8 | 3 | 17
O=C1C=CCC(/C=C/c2ccccc2)O1 (centres undefined) | -3 | 5 | 0 | 9 | 3 | -1
